Test results taken from PubChem BioAssay AID2529 (Broad Institute, 2010).
Active and inactive are the calls of the source.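 How the source made its calls: active means inhibition at 30 µM, averaged over replicates, above 50% in every run; inconclusive means inhibition above 50% in some runs but not others; inactive means inhibition at most 50% in every run.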

Tested on: human washed platelets, PMA-induced P-selectin, flow cytometry
Test: inhibitors of PMA-stimulated platelet P-selectin exposure, confirmation, selectivity assay, cell-based, fluorescence, flow cytometry, platelets (AID 2529)
Settings: at 30 µM, stronger effect = higher value
Summary of the method: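 test system = platelets | timing = compound pre-treatment 20 min, PMA stimulation 15 min, antibody labeling 20 min | compound = 30 µM single dose | technique = flow cytometry, PE anti-P-selectin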

CCCC(=O)Nc1cccc(NC(=O)c2ccccc2Br)c1
inhibition: 13% (inactive)

O=C(Nc1cccc(NC(=O)c2ccccc2Cl)c1)c1ccco1
inhibition: 17% (inactive) | inhibition (measured here: second run average inhibition): 8%
